Test results reported in ChEMBL document CHEMBL5230171, “Expanding the structure-activity relationships of alkynyl diphenylurea scaffold as promising antibacterial agents” (RSC Med Chem, 2023).
≈ marks a conversion by molar mass, not a printed value. Calls of active or inactive are those of the source. The rule behind the calls is not given here.

Experiments:
[1] = test system: Staphylococcus aureus; assay: Antibacterial activity against methicillin resistant Staphylococcus aureus 385 assessed as inhibition of bacterial growth at 0.5 ug/ml incubated for 18 to 20 hrs by CLSI protocol based broth microdilution method; assay type: functional, organism-based; details: dose 0.5 µg/ml, time 18-20 hrs
[2] = test system: Staphylococcus aureus; assay: Antibacterial activity against methicillin resistant Staphylococcus aureus 386 assessed as inhibition of bacterial growth at 0.5 ug/ml incubated for 18 to 20 hrs by CLSI protocol based broth microdilution method; assay type: functional, organism-based; details: dose 0.5 µg/ml, time 18-20 hrs
[3] = test system: Staphylococcus aureus; assay: Antibacterial activity against methicillin resistant Staphylococcus aureus 123 assessed as inhibition of bacterial growth at 0.5 ug/ml incubated for 18 to 20 hrs by CLSI protocol based broth microdilution method; assay type: functional, organism-based; details: dose 0.5 µg/ml, time 18-20 hrs
[4] = test system: Staphylococcus aureus; assay: Antibacterial activity against vancomycin resistant Staphylococcus aureus 10 assessed as inhibition of bacterial growth at 0.5 ug/ml incubated for 18 to 20 hrs by CLSI protocol based broth microdilution method; assay type: functional, organism-based; details: dose 0.5 µg/ml, time 18-20 hrs
[5] = test system: Staphylococcus aureus; assay: Antibacterial activity against vancomycin resistant Staphylococcus aureus 9 assessed as inhibition of bacterial growth at 0.5 ug/ml incubated for 18 to 20 hrs by CLSI protocol based broth microdilution method; assay type: functional, organism-based; details: dose 0.5 µg/ml, time 18-20 hrs
[6] = test system: Staphylococcus aureus; assay: Antibacterial activity against methicillin resistant Staphylococcus aureus NRS384 USA300 assessed as inhibition of bacterial growth incubated for 18 to 20 hrs by CLSI protocol based broth microdilution method; assay type: functional; details: time 18-20 hrs, read-out: MIC
How it was run: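 Broth microdilution against staphylococcal clinical isolates. Each strain was prepared as a 0.5 McFarland suspension and diluted in cation-adjusted Mueller Hinton broth to ~5 × 10^5 CFU mL−1. Serial dilutions of test agents in DMSO stock were incubated with the bacteria, and the MIC was recorded.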

[7] = test system: Staphylococcus aureus; assay: Antibacterial activity against vancomycin resistant Staphylococcus aureus 12 assessed as inhibition of bacterial growth at 0.5 ug/ml incubated for 18 to 20 hrs by CLSI protocol based broth microdilution method; assay type: functional, organism-based; details: dose 0.5 µg/ml, time 18-20 hrs
[8] = test system: Staphylococcus aureus; assay: Antibacterial activity against methicillin resistant Staphylococcus aureus 119 assessed as inhibition of bacterial growth at 0.5 ug/ml incubated for 18 to 20 hrs by CLSI protocol based broth microdilution method; assay type: functional, organism-based; details: dose 0.5 µg/ml, time 18-20 hrs
[9] = test system: Staphylococcus aureus; assay: Antibacterial activity against methicillin resistant Staphylococcus aureus 384 assessed as inhibition of bacterial growth at 0.5 ug/ml incubated for 18 to 20 hrs by CLSI protocol based broth microdilution method; assay type: functional, organism-based; details: dose 0.5 µg/ml, time 18-20 hrs
[10] = test system: Staphylococcus aureus; assay: Antibacterial activity against methicillin sensitive Staphylococcus aureus 6538 assessed as inhibition of bacterial growth at 0.5 ug/ml incubated for 18 to 20 hrs by CLSI protocol based broth microdilution method; assay type: functional, organism-based; details: dose 0.5 µg/ml, time 18-20 hrs
How it was run: (§1)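 Staphylococcal and E. coli strains were diluted from a 0.5 McFarland suspension in cation-adjusted Mueller Hinton broth to ~5 × 10^5 CFU mL−1. They were incubated with serial dilutions of test agent in broth microdilution, and the MIC was recorded.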

[11] = test system: Staphylococcus aureus; assay: Antibacterial activity against methicillin sensitive Staphylococcus aureus 107 assessed as inhibition of bacterial growth at 0.5 ug/ml incubated for 18 to 20 hrs by CLSI protocol based broth microdilution method; assay type: functional, organism-based; details: dose 0.5 µg/ml, time 18-20 hrs; how it was run: as §1
[12] = test system: Vero; assay: Cytotoxicity against African green monkey Vero cells assessed as reduction in cell viability at 64 ug/ml incubated for 24 hrs by MTS assay; assay type: toxicity, cell-based; details: chlorocebus sabaeus, dose 64 µg/ml
How it was run: (§2)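 Vero or HaCaT cells were exposed to 32, 64 and 128 μg mL−1 compound in triplicate for 24 h at 37 °C, 5% CO2, with a DMSO control. MTS was then added for 4 h and OD490 read. Analysis used two-way ANOVA with Dunnett's post hoc test (p < 0.05).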

[13] = Cytotoxicity against human HaCaT cells assessed as tolerance by measuring cell viability at 64 ug/ml incubated for 24 hrs by MTS assay relative to control; assay type: toxicity, cell-based; details: at 64 µg/mL, read-out: Activity; how it was run: as §2

SMILES | Activity [1] | Activity [2] | Activity [3] | Activity [4] | Activity [5] | MIC [6] | Activity [7] | Activity [8] | Activity [9] | Activity [10] | Activity [11] | Activity [12] | viability at 24 h, 64 ug/ml [13]
C/C(=N\NC(=N)N)c1ccc(NC(=O)Nc2ccc(C#CC(C)(C)C)cc2)cc1 | Active | Active | Active | Active | Active | 0.5 µg/mL (≈ 1.28 µM) | Active | Active | Active | Active | Active | – | –
CCCCCCC#Cc1ccc(NC(=O)Nc2ccc(/C(C)=N/NC(=N)N)cc2)cc1 | Active | Active | Active | Active | Active | 0.5 µg/mL (≈ 1.19 µM) | Active | Active | Active | Active | Active | Non-Toxic | 100%
C/C(=N\NC(=N)N)c1ccc(NC(=O)Nc2ccc(C#CC(O)CC(C)C)cc2)cc1 (centres undefined) | Active | Active | Active | Active | Active | – | Active | Active | Active | Active | Active | – | –
